This passage reports cytotoxicity results from ChEMBL document CHEMBL4513216, “Probing the Open Global Health Chemical Diversity Library for Multistage-Active Starting Points for Next-Generation Antimalarials” (ACS Infect Dis, 2020).

The nature of this series: Toxicity liver stage against HepG2, at 10uM. It is filed as cell-based. Details: test concentration 10 uM, cell line HepG2-A16-CD81EGFP. The settings on record: human, HepG2-A16-CD81EGFP cells; read-out: INHIBITION
In a few lines: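 Uninfected HepG2-A16-CD81EGFP cells, 3 × 10^3 per well, 1536-well, plated on prespotted compound at 10 μM final, parasite-free screening media added to match infected plates; puromycin 10 μM positive, DMSO 0.5% negative; run in parallel with 48 h PbLuc assay at 37 °C, 5% CO2; viability by CellTiter-Glo luminescence, normalized to controls.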
For the molecule `CCc1nc(CNC(=O)C2CCC(=O)N(Cc3ccccc3F)C2)no1` (configuration not stated), the cytotoxicity at 10 µM was -1.88%.

For `CCC(NC(N)=O)c1ccccc1OCC(=O)N1CCCC1` (configuration not stated), the cytotoxicity at 10 µM was -8.29%.

As for `CCN1CC(COC(C)(C)C)Oc2ccncc2S1(=O)=O` (configuration not stated), the cytotoxicity at 10 µM was -3.43%.

With `COc1cc(C2CC(=O)Oc3cc(C)[nH]c(=O)c32)ccc1OCC(=O)O` (configuration not stated), the cytotoxicity at 10 µM was -4.23%.

`Cc1ccc(C(=O)Nc2nnc(C(C)C)s2)c(-n2cnnn2)c1C`: the cytotoxicity at 10 µM is -0.649%.

On to `COc1ccc(C(=O)Nc2ccc3ncn(C(C)C)c(=O)c3c2)cc1`, for which the cytotoxicity at 10 µM worked out at 4.04%.

As to `CCc1cc(=O)[nH]c2nnc(SCC(=O)NC)n12`, the cytotoxicity at 10 µM is -4.06%.

In the case of `CNC(=O)Cn1nc(C(C)C)c2cnn(C(C)(C)C)c2c1=O`, the cytotoxicity at 10 µM was -7.67%.

For the molecule `CC(=O)Nc1ccc(CC(=O)N2CC(S(=O)(=O)C3CCCCC3)C2)cc1`, the cytotoxicity at 10 µM was -12.8%.

With `COc1ccc(OC)c(Sc2ncccc2C(=O)N(C)CCC#N)c1`, the cytotoxicity at 10 µM is 13.3%.

For `O=C(Cn1cc(-c2ccccc2)ncc1=O)Nc1nnc[nH]1`, the cytotoxicity at 10 µM came out at 20.3%.

As for `CCn1nccc1CNC(=O)CCC1CCCC1`, the cytotoxicity at 10 µM worked out at 11.4%.

Regarding `CCCN1CCN(c2nc(N)nc3c2nc(C)n3C)CC1`, the cytotoxicity at 10 µM was -5.15%.

With `CCc1ncc(CN2CCc3nc4sc(C)cc4c(=O)n3CC2)cn1`, the cytotoxicity at 10 µM is -6.47%.

`O=S(=O)(c1ccc(F)cc1)N1CCCCC1c1cc[nH]n1` (configuration not stated): the cytotoxicity at 10 µM was -3.55%.

In the case of `O=C(c1cccc(F)c1)N1CCOC(c2nc(-c3ncccn3)no2)C1` (configuration not stated), the cytotoxicity at 10 µM amounted to 5.3%.

In the case of `COc1ccc(C(C)NCc2ccnn2C)cc1Cn1cccn1` (configuration not stated), the cytotoxicity at 10 µM was found to be 7.57%.

Consider `CCOC(C)c1nccn1CCC(=O)Nc1cc(C)on1` (configuration not stated), for which the cytotoxicity at 10 µM is 10.1%.

For the molecule `Cc1cnn(CCNCc2cc(=O)n3cc(Cl)ccc3n2)c1`, the cytotoxicity at 10 µM was found to be 0.217%.

Consider `CC(NC(=O)NC1CCN(Cc2ccncc2)CC1)c1cccc(F)c1` (configuration not stated), for which the cytotoxicity at 10 µM is -12.5%.

In the case of `O=C(c1ccn(-c2ccc(F)cc2)n1)N(CCO)Cc1cccnc1`, the cytotoxicity at 10 µM turned out to be 17.5%.

For `CC(C)c1nc(CNc2ccc(N3CCC(CO)CC3)cn2)cs1`, the cytotoxicity at 10 µM was -2.6%.

For the molecule `Cc1nn(C)c(C)c1C1CCCN1CCOc1cccc(C#N)c1` (configuration not stated), the cytotoxicity at 10 µM was -8.41%.

Turning to `CCC(=O)N1CCCN(c2cncc(-n3nc(C)cc3C)n2)CC1`, the cytotoxicity at 10 µM is -8.44%.

Regarding `CCc1ccc(CNC(=O)NC2CCCc3c2cnn3CCO)s1` (configuration not stated), the cytotoxicity at 10 µM is -6.78%.

Take `NC(=O)C(CNC(=O)CCc1ccsc1)Cc1ccc(F)cc1` (configuration not stated): the cytotoxicity at 10 µM came to 21.2%.

Consider `CCn1ccnc1CN1CCN(Cc2cnc(C)cn2)CC1C` (configuration not stated), for which the cytotoxicity at 10 µM was -2.76%.

Consider `COCC(NC(=O)c1ccoc1)c1ccc(C)o1` (configuration not stated), for which the cytotoxicity at 10 µM worked out at 3.6%.

Turning to `CCC1c2ccccc2CCN1C(=O)c1ccc(OC)nn1` (configuration not stated), the cytotoxicity at 10 µM was -12.8%.

In the case of `CN(CC1CCCCC1)C(=O)c1cn(C)nc1-c1cccnc1`, the cytotoxicity at 10 µM was determined as 2.2%.

`O=C(NCCCn1ccnc1)c1csc2c1CCCC2`: the cytotoxicity at 10 µM is -2.96%.

For `COCCNC(=O)C[C@@H]1COC[C@H]2CN(C(=O)COC)C[C@@H]12`, the cytotoxicity at 10 µM was -96.5%.

As to `COC[C@@]12CCO[C@@H]1CCN(C(=O)C1CCOCC1)C2`, the cytotoxicity at 10 µM is -106%.

With `CCS(=O)(=O)N1CCC2(CCN(Cc3ccc(C)o3)C2)C1` (configuration not stated), the cytotoxicity at 10 µM was -116%.

Regarding `CC(=O)Nc1nc(C)c(S(=O)(=O)NCCc2cccnc2)s1`, the cytotoxicity at 10 µM is -10.5%.

Regarding `CN1CCN2CCN(Cc3cc(=O)n4c5c(cccc35)CCC4)CC2C1` (configuration not stated), the cytotoxicity at 10 µM amounted to 9.05%.

`CCCN1CCC(N2CCOC(Cc3cccc(OC)c3)C2)CC1` (configuration not stated): the cytotoxicity at 10 µM turned out to be 8.69%.

For the molecule `COc1ccc(-n2cccn2)c(CN2CCC3(CCCNC3)C2)c1` (configuration not stated), the cytotoxicity at 10 µM was -1.09%.

With `Cc1ccc(C(=O)N2CCC3(CC2)c2ccccc2[C@@H](N)[C@@H]3O)c(=O)[nH]1`, the cytotoxicity at 10 µM was -2.72%.

Take `CCCN1CCN(C(=O)c2cccc3cccnc23)[C@H]2CS(=O)(=O)C[C@H]21`: the cytotoxicity at 10 µM came to 4.36%.

For the molecule `O=C(NCC(O)c1cccc(O)c1)C1CCN(C2CCCCC2)CC1` (configuration not stated), the cytotoxicity at 10 µM is 7.16%.

Turning to `c1ccc2c(c1)CC(Cc1cc(N3CCCC3)cnn1)CO2` (configuration not stated), the cytotoxicity at 10 µM is -6.03%.

As for `O=C(c1cn2cc(Cl)ccc2n1)N1CCC(CCn2cccn2)CC1`, the cytotoxicity at 10 µM is -10.2%.

Consider `O=C(c1cc(Cn2ccc3ccccc32)[nH]n1)N1CCCCC1CO` (configuration not stated), for which the cytotoxicity at 10 µM came out at 6.03%.

With `COCCN(Cc1cccc(OCCO)c1)Cc1ccccc1F`, the cytotoxicity at 10 µM was -9.53%.

Consider `CC1=C(C(=O)N2CCCC(Cn3cc(CO)nn3)C2)OCCO1` (configuration not stated), for which the cytotoxicity at 10 µM is 0.92%.

With `COCCCN(Cc1cnc(-c2cccs2)nc1)C1CCN(C)CC1`, the cytotoxicity at 10 µM is -3.85%.

Consider `CN(Cc1n[nH]c(=O)n1CCc1ccccc1F)S(C)(=O)=O`, for which the cytotoxicity at 10 µM was -1.78%.

Consider `CC(NC(=O)Cc1cc2c(cc1Cl)OCCO2)c1ccncn1` (configuration not stated), for which the cytotoxicity at 10 µM was -6.29%.

Consider `CC(C)c1cc(N2CCC[C@H](N)C2)n2nccc2n1`, for which the cytotoxicity at 10 µM is -5.42%.

Regarding `COc1ccccc1N1CCC(N2CCOC(C(F)(F)F)C2)CC1` (configuration not stated), the cytotoxicity at 10 µM was -1.45%.

As to `COc1cccc(-n2nnc(C(=O)N3CCC(C(N)=O)CC3)c2C)c1`, the cytotoxicity at 10 µM was -6.66%.

Take `O=C(c1ccc(N2CCOCC2)nc1)N1CCCC(n2ccnc2)C1` (configuration not stated): the cytotoxicity at 10 µM is -18.2%.

Turning to `CC(NCc1cccc(Cl)c1)c1ccc(OCC(=O)NC2CC2)cc1` (configuration not stated), the cytotoxicity at 10 µM is -12.2%.

Turning to `c1cnn(CC2CN(c3ncnc4[nH]ccc34)CCO2)c1` (configuration not stated), the cytotoxicity at 10 µM is -8.81%.

On to `CC(=O)NCC1CCN(C(=O)NCCc2ccc(Cl)s2)CC1`, for which the cytotoxicity at 10 µM was -6.19%.

Regarding `CCn1cnnc1C1CCN(C(=O)c2cccc3c2ccn3C)CC1`, the cytotoxicity at 10 µM was -8%.

Take `Cc1nc(C)n(CC2CN(Cc3cccnc3)CCO2)n1` (configuration not stated): the cytotoxicity at 10 µM is -5.38%.

On to `Cc1nc(C)c(C(=O)NCCNC(=O)Cc2cccc(F)c2)s1`, for which the cytotoxicity at 10 µM is -8.45%.

For the molecule `Cn1ccnc1CN1CCN(CC(=O)NCC(F)(F)F)CC1`, the cytotoxicity at 10 µM is -10%.

Regarding `Cn1cnc2c1CCN(Cc1csc(-c3ccsc3)n1)C2`, the cytotoxicity at 10 µM is -8.78%.

With `O=C(Nc1cccc2c1CCCC2)C1CCCN1c1nccs1` (configuration not stated), the cytotoxicity at 10 µM is -4.15%.

On to `COCCOc1ncccc1C(=O)Nc1ccc(-n2cncn2)c(F)c1`, for which the cytotoxicity at 10 µM was -0.138%.

As for `CCn1cc(NC(=O)NCC(C)O)cn1` (configuration not stated), the cytotoxicity at 10 µM is -4.84%.

As to `Cc1nccn1CC1CCCN1S(=O)(=O)Cc1ccccc1F` (configuration not stated), the cytotoxicity at 10 µM was -3.33%.

Turning to `Cc1ccc2cc(C(=O)NCCn3nc4ccccn4c3=O)[nH]c2c1`, the cytotoxicity at 10 µM came to 2.95%.

Turning to `Cc1ccc(CN2CC[C@H]3[C@H](CO[C@H]3CN(C)C)C2)o1`, the cytotoxicity at 10 µM was -129%.

As for `Cc1nn(CCO)c(C)c1CNC1CCOc2ccccc21` (configuration not stated), the cytotoxicity at 10 µM was 14.4%.

With `CN(C)CCN1C(=O)CCC12CCN(C(=O)c1cccnc1)CC2`, the cytotoxicity at 10 µM turned out to be 6.41%.

For `O=C1COC2(COCCN(Cc3ccsc3)C2)CN1c1ccc(F)cc1` (configuration not stated), the cytotoxicity at 10 µM came to 2.83%.

Turning to `COCC1CC2(CCN(CC3CC3)CC2)CN1Cc1ccccn1` (configuration not stated), the cytotoxicity at 10 µM was -97.4%.

With `CSc1ccc(-c2cc(CN)nc3ccnn23)cc1`, the cytotoxicity at 10 µM is -7.5%.
